Test system: K562
Assay: Cytotoxicity against human K562 cells after 5 days by MTT assay
Assay type: cell-based
Details: K562, 120 h
Summary of the method: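 K562 human chronic myelogenous leukaemia cells were cultured at 37 °C with drug for 5 days, and growth was read by MTT assay. IC50 was taken as the concentration giving 50% inhibition of cell growth.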

`COc1ccc(/C=C(\C#N)C(=O)c2cc(OC)c(OC)c(OC)c2)cc1Br` and `COc1ccc(/C=C(\C#N)C(=O)c2cc(OC)c(OC)c(OC)c2)cc1F` cannot be ordered by IC50: greater than 10 µM for the first, greater than 10 µM for the second.

Going from `COc1ccc(/C=C(\C#N)C(=O)c2cc(OC)c(OC)c(OC)c2)cc1OC` to `COc1ccc(/C=C(\F)C(=O)c2cc(OC)c(OC)c(OC)c2)cc1OC`, the IC50 falls from greater than 10 µM to 1.21 µM.

Going from `COc1ccc(/C=C(\C#N)C(=O)c2cc(OC)c(OC)c(OC)c2)cc1` to `COc1ccc(/C=C(\F)C(=O)c2cc(OC)c(OC)c(OC)c2)cc1`, the IC50 falls from greater than 10 µM to 0.39 µM. The second is the more potent here.

Going from `COc1cc(C(=O)/C(F)=C/c2ccc3c(c2)OCO3)cc(OC)c1OC` to `COc1cc(C(=O)/C(C#N)=C/c2ccc3c(c2)OCO3)cc(OC)c1OC`, the IC50 rises from 0.8 µM to greater than 10 µM. The first is the more potent here.

First: COc1cc(C(=O)/C(C#N)=C/c2ccc(C(F)(F)F)cc2)cc(OC)c1OC
Second: COc1ccc(/C=C(\C#N)C(=O)c2cc(OC)c(OC)c(OC)c2)cc1O
The IC50 of the first is higher: greater than 10 µM for the first, 4.2 µM for the second.

Going from `CCOC(=O)/C(=C\c1ccc(OC)c(O)c1)C(=O)c1cc(OC)c(OC)c(OC)c1` to `CCOC(=O)/C(=C/c1ccc(OC)c(OC)c1)C(=O)c1cc(OC)c(OC)c(OC)c1`, the IC50 rises from 0.87 µM to greater than 10 µM.

Going from `COc1cc(C(=O)/C(F)=C/c2ccc(OC)c(OC)c2OC)cc(OC)c1OC` to `COc1cc(C(=O)/C(C#N)=C/c2ccc(OC)c(OC)c2OC)cc(OC)c1OC`, the IC50 rises from 10 µM to greater than 10 µM. The first is the more potent here.

Compared with `COc1ccc(/C=C(\F)C(=O)c2cc(OC)c(OC)c(OC)c2)cc1Br`, `COc1ccc(/C=C(\F)C(=O)c2cc(OC)c(OC)c(OC)c2)cc1O` is 440-fold lower in IC50: 6 µM for the first, 0.0137 µM for the second. The second is the more potent here.

`CCOC(=O)/C(=C/c1ccc(OC)c(OC)c1OC)C(=O)c1cc(OC)c(OC)c(OC)c1` and `CCOC(=O)/C(=C/c1ccc(OC)cc1)C(=O)c1cc(OC)c(OC)c(OC)c1` cannot be ordered by IC50: greater than 10 µM for the first, greater than 10 µM for the second.

First: COc1ccc(/C=C(\C#N)C(=O)c2cc(OC)c(OC)c(OC)c2)c(F)c1
Second: COc1ccc(/C=C(\F)C(=O)c2cc(OC)c(OC)c(OC)c2)c(F)c1
The IC50 of the first is higher: greater than 10 µM for the first, 1.19 µM for the second.

Compared with `CCOC(=O)/C(=C/c1ccc(OC)c(O[Si](C)(C)C(C)(C)C)c1)C(=O)c1cc(OC)c(OC)c(OC)c1`, `COc1ccc(/C=C(\C#N)C(=O)c2cc(OC)c(OC)c(OC)c2)cc1O[Si](C)(C)C(C)(C)C` is higher in IC50: 4.29 µM for the first, greater than 10 µM for the second.

In the case of `COc1ccc(/C=C(\F)C(=O)c2cc(OC)c(OC)c(OC)c2)cc1F`, the IC50 is reported as 0.77 µM.

Biological target: Tubulin
Assay: Inhibition of tubulin
Assay type: protein-complex assay, Homo sapiens
Details: not given

Going from `COc1ccc(/C=C/C(=O)c2cc(OC)c(OC)c(OC)c2)cc1O` to `COc1ccc(/C=C(\C)C(=O)c2cc(OC)c(OC)c(OC)c2)cc1O`, the IC50 falls from 10 µM to 1.8 µM (5.6-fold). The second is the more potent here.

Going from `COc1ccc(/C=C(\F)C(=O)c2cc(OC)c(OC)c(OC)c2)cc1` to `COc1ccc(/C=C(\F)C(=O)c2cc(OC)c(OC)c(OC)c2)cc1O`, the IC50 falls from 4.6 µM to 0.6 µM (7.7-fold). The second is the more potent here.

Reference: ChEMBL document CHEMBL1139714, “Effects of alpha-substitutions on structure and biological activity of anticancer chalcones” (Bioorg Med Chem Lett, 2006)
